Screens deposited in PubChem by The Scripps Research Institute Molecular Screening Center.
TAAR1 agonist: human TAAR1 agonism | 360,000 tested, 0.99% active | CHO RD-HGA16 TAAR1, Fluo-8 calcium fluorescence; vehicle wells 0%, saturating PEA agonist 100% | activation, % at 3 µM | AID 624467 | Q96RJ0;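 active = activation above the mean activation of all test compounds in the run plus 3 SD, cut at about 38% in these data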
Target sequence (Q96RJ0 whole entry, looked up): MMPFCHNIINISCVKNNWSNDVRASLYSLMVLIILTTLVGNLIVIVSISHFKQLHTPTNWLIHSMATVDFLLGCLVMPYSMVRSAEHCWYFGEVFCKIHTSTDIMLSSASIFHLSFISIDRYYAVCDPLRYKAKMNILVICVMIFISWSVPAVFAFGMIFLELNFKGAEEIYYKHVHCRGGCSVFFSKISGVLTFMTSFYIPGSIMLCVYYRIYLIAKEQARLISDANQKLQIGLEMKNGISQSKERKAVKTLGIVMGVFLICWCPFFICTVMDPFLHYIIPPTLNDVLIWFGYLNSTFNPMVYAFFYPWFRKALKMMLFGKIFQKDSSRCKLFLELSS
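System: CHO-derived RD-HGA16 cells with stable Gα16 and human TAAR1. Times: 17-24 h plating, Fluo-8 75 min 37 °C, 30 min RT. Measured by: calcium-sensitive Fluo-8 signal, excitation 470-495, emission 515-575 nm. Read-out basis: % activation relative to PEA EC100 response. Control set: DMSO and PEA EC100. Repeats: no replicates (n 1).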
OX1R antag-1: blocks the human orexin 1 receptor | inhibition, % at 5 µM | O43613 | CHO/OX1R cells, Fluo-8 calcium fluorescence, orexin A | 330,000 tested, 0.43% active;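 active = inhibition above its plate's threshold, mean inhibition of all tested compounds on the plate plus 3 SD, cut at about 37% in these data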;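 note: 0% = orexin A challenge wells and 100% = SB-334867-A antagonist wells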
GPR7 antag: antagonists of human GPR7 (neuropeptides B/W receptor 1); GPR7-expressing cells, fluorescence antagonist assay; inhibition, % at 4.4 µM; 290,000 tested, 1.1% active; P48145; in the data active = inhibition above about 16%, passing the limit was not always enough;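 note: cells stimulated with the agonist NPW; 0% = agonist with vehicle and 100% = vehicle without agonist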
Target sequence (P48145 whole entry, looked up): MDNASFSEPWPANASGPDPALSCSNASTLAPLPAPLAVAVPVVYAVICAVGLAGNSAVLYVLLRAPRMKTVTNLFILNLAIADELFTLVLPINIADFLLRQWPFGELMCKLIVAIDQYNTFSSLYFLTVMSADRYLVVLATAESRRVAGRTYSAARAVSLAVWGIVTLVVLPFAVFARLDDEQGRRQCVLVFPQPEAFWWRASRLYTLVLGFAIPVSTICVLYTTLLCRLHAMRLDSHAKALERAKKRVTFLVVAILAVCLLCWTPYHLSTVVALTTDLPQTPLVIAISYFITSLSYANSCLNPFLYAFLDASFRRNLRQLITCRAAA
OX1R antag-2: OX1R (human) antagonism. O43613. OX1R-expressing cells, FRET antagonist read-out. inhibition, % at 6.6 µM. 330,000 tested, 1.8% active. AID 485270; in the data active = inhibition mostly above about 38%, no sharp cut-off; inactive = mostly below about 40%;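 note: 0% = agonist challenge alone and 100% = reference antagonist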
CHO parental Ca: counter-screen for OX1R antagonists: effect in parental CHO cells; parental CHO-K1, ATP-induced calcium, Fluo-8 fluorescence; inhibition, % at 5.6 µM; 330,000 tested, 0.63% active; AID 463079;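 active = inhibition above that plate's mean sample inhibition plus 3 SD, cut at about 26% in these data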;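 note: 0% = ATP-challenged DMSO wells and 100% = DMSO wells without ATP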
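Material – parental CHO cells · Reagent – ATP stimulus · Compound – single nominal dose of 5.6 µM per compound · Detection – Fluo-8 fluorescence · Read-out basis – percent inhibition of calcium signal · Controls – ATP-challenged DMSO wells low, unchallenged DMSO wells high · Repeats – no replicates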
TAAR1 antagonist: antagonists of human TAAR1. AID 624466. Q96RJ0. CHO RD-HGA16 TAAR1, Fluo-8 calcium fluorescence, antagonist. inhibition, % at 3 µM. 360,000 tested, 1.5% active;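 active = inhibition above a per-plate cutoff, the mean inhibition of test compounds on that plate plus 3 SD, cut at about 49% in these data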;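 note: 0% = DMSO plus EC80 beta-PEA response and 100% = DMSO alone without agonist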
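Assay system: CHO-derived RD-HGA16 cells stably expressing human TAAR1 plus Gα16. Timing: 140 s kinetic read after compound, 140 s after agonist. Technique: kinetic Fluo-8 calcium fluorescence measurement. Measure: % inhibition of agonist calcium response.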
OX1R Fluo8 conf: OX1R (human) antagonism, confirmed; 1,100 tested, 38% active; shares compounds with OX1R antag-1; inhibition, % at 5 µM; CHO/OX1R cells, orexin A calcium Fluo-8 fluorescence; AID 492963; in the data active = inhibition above about 29%;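 note: 0% = agonist challenge alone and 100% = reference antagonist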
CHO Ca triplic: counter-screen: parental CHO calcium response change, triplicate. inhibition, % at 5.6 µM. shares compounds with OX1R antag-1. AID 492965. parental CHO-K1, ATP-induced calcium, Fluo-8 fluorescence. 1,100 tested, 9.3% active;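 active = inhibition above a per-plate limit, the mean inhibition of that plate's test compounds plus 3 SD, cut at about 25% in these data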;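 note: 0% = ATP challenge with DMSO and 100% = DMSO without ATP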
* marks the source's active call; other numbers are inactive results; . = not tested or not shown. In the library only some 4.6% were active in any assay of this set; here they are far more common.

SMILES	TAAR1 agonist	OX1R antag-1	GPR7 antag	OX1R antag-2	CHO parental Ca	TAAR1 antagonist	OX1R Fluo8 conf	CHO Ca triplic
Brc1ccccc1-n1nnc(-c2nccs2)n1	14	45	-15	22	-12	13	7	-8
CCN1C(=O)C(=O)N(CC(=O)c2[nH]c(C)c(C(C)=O)c2C)C1=O	2	-12	.	13	-5	-10	.	.
COc1cccc(-c2csc(N3CCN(C(=O)Nc4ccc(Cl)cc4)CC3)n2)c1	10	32	5	30	7	58*	16	7
CC(NC(=O)/C(C#N)=C/c1ccc(OCC(=O)O)cc1)c1ccccc1 (centres undefined)	1	-12	18	1	-8	3	.	.
O=S(=O)(NCc1csc(-c2cccnc2)n1)c1ccc(F)cc1	13	-14	11	18	-5	-29	.	.
COCCN(C(=O)COc1ccccc1C#N)c1c(N)n(Cc2ccccc2)c(=O)[nH]c1=O	1	-16	.	14	8	1	.	.
CCCC(=O)Nc1ccc(-c2nc3cc(C)c(C)cc3o2)cc1	8	45	-7	13	0	11	6	9
N=C1/C(=C\c2coc3ccc(O)cc3c2=O)C(=O)N=C2SC=CN12	48*	32	-3	16	21	41	26	30*
CCN(CC)c1ccc(/C=c2/sc3nnc(-c4ccccc4C)n3c2=O)cc1	17	32	5	24	15	13	44*	40*
COc1ccccc1CCNC(C)CCc1ccc(O)cc1 (centres undefined)	8	-12	-9	14	-13	-11	.	.
Cc1cccc(-c2nnc(-c3cccc(NC(=O)Cc4cccs4)c3)o2)c1	11	65*	-11	37	25	74*	0	-12
O=C(COC(=O)CNC(=O)C1CCCCC1)Nc1ccccc1Cl	2	-15	.	5	-6	-8	.	.
COc1ccc(NC(C)C(=O)N/N=C/c2ccc([N+](=O)[O-])s2)cc1 (centres undefined)	3	-6	15	81	-22	9	.	.
Cc1c(Cl)cccc1NC(=O)Nc1ccccc1C(N)=O	3	-9	0	4	-5	0	.	.
C=CC[C@]12C[C@@]3(O[C@H](c4ccc(C(F)(F)F)cc4)N=C3C[C@H](c3ccc(OC)cc3)[C@H]1C)N(Cc1ccncc1)C2=O	0	.	.	.	.	-45	.	.
Cc1cc(-c2nnc3n2N=C(c2ccc(-c4ccccc4)cc2)CS3)n[nH]1	45*	57*	3	4	17	36	8	-4
O=C1OC(c2ccc(O)cc2)(c2ccccc2O)c2ccccc21 (centres undefined)	1	.	.	.	.	-14	.	.
C=CCOc1ccc(C2NC(=O)c3ccccc3O2)cc1OC (centres undefined)	1	.	.	.	.	-6	.	.
COC(=O)[C@@H](CC(C)C)NS(=O)(=O)N(Cc1ccccc1)[C@@H](CC(C)C)C(=O)OC	9	47	.	23	-5	50*	3	-19
CCOC(=O)c1ccc(NC(=O)c2cccc(S(=O)(=O)N3c4ccccc4CC3C)c2)s1 (centres undefined)	0	34	3	51	6	63*	26	25*
CN1CCN(c2ncnc3c2[nH]c2ccc(F)cc23)CC1	10	-15	-9	8	-11	10	.	.
CSc1cc(C)c(OCC(=O)Nc2ccc(NC(C)=O)cc2)c(C)c1	0	28	2	34	-9	9	14	-1
COc1ccccc1NC(=O)c1ccc2[nH]c(C)c(C)c2c1	-2	-6	-2	11	-4	5	.	.
Cc1nc(Cl)c(C(=O)NCc2ccccc2)c(C)c1Cl	2	-19	-18	15	-13	-16	.	.
CCN(CC)C(=O)C1=C(C)N(Cc2ccccc2)C(=O)C(CC(=O)NC2CCCCC2)C1 (centres undefined)	-1	.	.	.	.	-10	.	.
SMILES	TAAR1 agonist	OX1R antag-1	GPR7 antag	OX1R antag-2	CHO parental Ca	TAAR1 antagonist	OX1R Fluo8 conf	CHO Ca triplic
Cc1cccc(NC(=O)C2CCCN2C(=O)Oc2ccccc2)c1C (centres undefined)	0	34	-5	0	-1	1	-4	-1
Cc1cc(Nc2ccc(OC(F)F)cc2)cc(=O)n1-c1ccc(OC(F)F)cc1	0	.	.	.	.	13	.	.
CC(=O)c1cccc(N(C(=O)CNC(=O)c2cccs2)C(C(=O)NCC2CCCO2)c2ccccc2)c1 (centres undefined)	6	-10	2	22	-12	-29	.	.
COc1ccc(-c2cn3c(C)c(C(=O)Nc4ccncc4)sc3n2)cc1	9	-28	-1	3	-1	35	.	.
CN(C)S(=O)(=O)c1cccc(COC(=O)c2cccnc2Cl)c1	8	17	6	38	10	-8	.	.
CC(C)OC(=O)NCCOC(=O)Nc1ccc(Cl)cc1	8	29	-1	4	6	16	11	9
Cc1nc(NC(=O)C(C)(C)C)sc1C(=O)Cn1cc(-c2ccc(C(C)(C)C)cc2)nn1	-1	.	.	.	.	7	.	.
COc1ccc(-c2c(C#Cc3ccsc3)c3cc(-c4ccc5[nH]ccc5c4)ccc3n2C)cc1	1	13	.	7	10	14	.	.
Cc1oc(C(C)(C)C)cc1C(=O)NCc1ccc2c(c1)OCO2	3	-9	-8	1	-13	-13	.	.
C/C(=N\NC(=O)c1ccccc1)c1cc2cc([N+](=O)[O-])ccc2oc1=O	10	-40	-1	36	6	-11	.	.
COc1ccc(CN(C)c2ccc(S(=O)(=O)N3CCN(C)CC3)cc2[N+](=O)[O-])cc1OC	11	46*	.	24	6	2	3	65*
O=C(Nc1ccc(OC(F)F)c(Cl)c1)c1cccc(OC(F)F)c1	.	53*	5	23	8	.	12	19
c1ccc2nc(-c3ccc(N4CCOCC4)cc3)ccc2c1	15	-13	-5	33	-7	18	.	.
CCOc1cc(S(=O)(=O)Nc2ccccc2CC)ccc1Cl	4	56*	-12	34	-6	23	1	-11
CC(c1ccccc1)C(Cc1nc2ccccc2[nH]1)c1nc2ccccc2[nH]1 (centres undefined)	.	45*	-5	36	6	.	7	-20
COc1ccc(C(=O)N/N=C\C(C)=C\c2ccccc2)cc1OC	17	-9	.	30	2	11	.	.
O=C(Nc1cccc(S(=O)(=O)Nc2ccc(SC(F)F)cc2)c1)C1CCC1	6	37	.	17	6	18	3	-2
